High-throughput results: PubChem, several laboratories
Compounds with a hit are over-represented: about 3.5% of the library has one in this group of screens.
ABCG2 inh: blocks JC-1 efflux by human ABCG2 transporter | Q9UNQ0 | IgMXP3 cells, flow cytometry | inhibition, % at 6.6 µM | 0.1% of 190,000 active | AID 1325;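 active means inhibition above 80%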;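 further: 0% = DMSO and 100% = nicardipine control wells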
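Assay system – ABCG2 IgMXP3 and barcoded ABCB1 CCRF-Adr cell mix · Input – 3 million cells/mL in well · Reagent – JC-1 fluorescent substrate · Compound – single test compound dose, 6.6 µM final · Timing – 10 min exposure at 25 °C with rotation, no wash · Detection – flow cytometry of retained JC-1 fluorescence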
MEKK2wt PB1 HTS: raises or lowers MEK5 binding to wildtype human MEKK2 PB1 domain. Q9Y2U5. bead flow cytometry, Alexa488-MEK5 binding to MEKK2 WT; actives lie on both sides. binding response (% of control), % at 10 µM. 1.1% of 290,000 active; in the data active means binding response below about 67% or above about 130%
MEKK2mut PB1 HTS: signal of MEK5 binding to mutant human MEKK2 PB1 domain | percent response, % at 10 µM | 0.35% of 290,000 active | bead flow cytometry, Alexa488-MEK5 binding to MEKK2 mutant; in the data active means percent response above about 24%, passing the limit was not always enough
WT yeast gro inh: growth inhibition of WT yeast, mitochondrial fusion screen. mitochondrial fusion phenotypic screen, WT strain. 2.1% of 190,000 active. inhibition, % at 10 µM. AID 1362; in the data active means inhibition above about 58%; tested in S. cerevisiae
ABCB1 inh: blocks JC-1 efflux by human ABCB1 transporter; CCRF-Adr cells, flow cytometry; inhibition, % at 6.6 µM; 0.067% of 190,000 active; AID 1326; in the data active means inhibition above about 40%;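 further: 0% = vehicle and 100% = reference inhibitor; higher value means more JC-1 retained so stronger ABCB1 efflux block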
Target sequence (P08183 whole entry, looked up): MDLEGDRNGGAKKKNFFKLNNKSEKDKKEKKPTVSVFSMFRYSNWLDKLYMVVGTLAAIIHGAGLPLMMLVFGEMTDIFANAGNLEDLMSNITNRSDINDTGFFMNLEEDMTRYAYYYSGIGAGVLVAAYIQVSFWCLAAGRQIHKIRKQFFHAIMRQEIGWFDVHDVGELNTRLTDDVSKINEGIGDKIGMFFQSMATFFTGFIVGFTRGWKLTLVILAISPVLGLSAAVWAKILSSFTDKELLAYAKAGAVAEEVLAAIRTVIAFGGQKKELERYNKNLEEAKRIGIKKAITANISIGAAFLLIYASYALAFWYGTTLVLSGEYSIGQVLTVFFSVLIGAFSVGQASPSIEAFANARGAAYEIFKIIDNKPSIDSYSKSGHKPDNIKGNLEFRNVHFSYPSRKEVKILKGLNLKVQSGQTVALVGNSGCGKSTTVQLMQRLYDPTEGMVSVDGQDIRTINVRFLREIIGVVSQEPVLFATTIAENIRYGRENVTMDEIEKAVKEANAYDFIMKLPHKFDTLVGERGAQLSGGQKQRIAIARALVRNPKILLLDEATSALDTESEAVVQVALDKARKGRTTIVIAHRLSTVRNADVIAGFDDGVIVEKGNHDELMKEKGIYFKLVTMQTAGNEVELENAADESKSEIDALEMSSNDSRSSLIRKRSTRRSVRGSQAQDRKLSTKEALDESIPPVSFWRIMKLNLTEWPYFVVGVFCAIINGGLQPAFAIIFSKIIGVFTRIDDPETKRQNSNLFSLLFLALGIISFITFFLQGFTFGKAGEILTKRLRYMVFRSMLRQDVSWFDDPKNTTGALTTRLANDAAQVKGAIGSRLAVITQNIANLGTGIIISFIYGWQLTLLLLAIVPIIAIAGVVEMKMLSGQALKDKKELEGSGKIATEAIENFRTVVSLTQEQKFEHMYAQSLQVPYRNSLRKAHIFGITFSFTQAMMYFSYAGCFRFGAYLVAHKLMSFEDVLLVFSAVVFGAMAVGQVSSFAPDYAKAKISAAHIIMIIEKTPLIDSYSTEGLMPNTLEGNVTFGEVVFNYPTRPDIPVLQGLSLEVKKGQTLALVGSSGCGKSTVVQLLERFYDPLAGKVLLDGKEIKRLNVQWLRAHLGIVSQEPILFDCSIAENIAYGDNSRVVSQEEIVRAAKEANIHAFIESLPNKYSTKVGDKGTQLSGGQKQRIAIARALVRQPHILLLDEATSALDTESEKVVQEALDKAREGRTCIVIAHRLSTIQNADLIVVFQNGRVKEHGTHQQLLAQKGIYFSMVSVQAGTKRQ
MEKK3 PB1 HTS: raises or lowers MEK5 binding to the human MEKK3 PB1 domain; bead-based flow cytometry, Alexa488-MEK5 binding to MEKK3; actives lie on both sides; 0 = blocked by unlabeled MEK5, 100 = vehicle; binding response (% of control), % at 10 µM; 1.4% of 290,000 active; AID 1529;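 active means binding response more than 3 SD above or below the average of its plate-row segment, actives on both sides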;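 further: Alexa488 bead fluorescence after subtracting the streptavidin-only scavenger bead signal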
Numbers without * were called inactive; ? = inconclusive; . = not tested or not shown; [ ] = dose if it differs, or a comment.

SMILES | ABCG2 inh | MEKK2wt PB1 HTS | MEKK2mut PB1 HTS | WT yeast gro inh | ABCB1 inh | MEKK3 PB1 HTS
O=C(Oc1cccnc1)c1ccc(Cl)c(Cl)c1 | 7.0 | . | . | 96.1* | 1.5 | .
CCC(C(=O)OCC(=O)Nc1ccc(SC(F)F)cc1)c1ccccc1 (configuration not stated) | 56.0 | 95.0 | 16.0 | 73.0* | 0.3 | 96.0
CCC(C(=O)Nc1ccccc1)c1ccccc1 (configuration not stated) | 172.5* | 101.0 | -2.0 | -19.2 | . | 100.0
O=C(NCCc1ccccc1)C1CCC(=O)N(Cc2cccc(C(F)(F)F)c2)C1 (configuration not stated) | . | 102.0 | 5.0 | . | . | 103.0
CN(c1ccccc1)P(=O)(N(C)c1ccccc1)N(C)c1ccccc1 | 1.6 | 92.0 | -9.0 | 9.2 | 1.1 | 94.0
O=C(c1cccc(Cl)c1)N1CCCc2ccccc21 | . | 103.0 | 3.0 | . | . | 105.0
CC1Cc2ccccc2N1C(=O)CNCCCN(C)C (configuration not stated) | 0.0 | . | . | -22.4 | 0.0 | .
COc1cccc(NC(=O)CSc2nc3c(c(-c4ccco4)c2C#N)CCCC3)c1 | -0.5 | 95.0 | 4.0 | 75.7* | -0.1 | 91.0
O=C(O)c1ccc2c(c1)C(=O)N(c1nccs1)C2=O | . | 113.0 | 12.0 | . | . | 115.0
Cc1ccc(NC(=S)N(Cc2cccc(Br)c2)CC2CCC(C(=O)O)CC2)cc1Cl (configuration not stated) | 1.7 | 88.0 | -7.0 | 64.0* | -0.1 | 94.0
C=CCNC(=O)C1CCN(S(=O)(=O)c2ccc3ccccc3c2)CC1 | . | 101.0 | -1.0 | . | . | 99.0
CC1=C(C(=O)O)N2C(=O)C(NC(=O)c3nn(C)cc3[N+](=O)[O-])C2SC1 (configuration not stated) | -1.9 | ? | 139.0* | -4.3 | -0.1 | ?
O=C1Nc2cc(C(=O)NCCCN3CCOCC3)ccc2S/C1=C/c1cccc(Cl)c1 | . | 147.0* | 16.0 | . | . | 102.0
COc1ccc(S(=O)(=O)N2CCOCC2)cc1NC(=O)CSc1cccc[n+]1[O-] | . | 98.0 | 0.0 | . | . | 99.0
Cc1cc(C)c2nc(/N=C(\N)NC(=O)Nc3ccccc3)nc(C)c2c1 | -18.0 | 117.0 | 3.0 | 58.1* | -1.2 | 101.0
CCCCN(C(=O)CNC(=O)c1ccco1)C(C(=O)NC1CCCCC1)c1cccnc1 (configuration not stated) | . | 101.0 | 6.0 | . | . | 101.0
Fc1ccc(-[n+]2nc(Nc3ccccc3)sc2-c2cccc(Cl)c2Cl)cc1 | . | 128.0 | 23.0 | . | . | 105.0
O=C(NCCc1ccccc1)C1CCN(c2ncccn2)CC1 | 4.7 | 104.0 | 7.0 | 11.0 | 1.2 | 97.0
O=C1N=NC2=C1c1c3ccccc3c(O)n1CC2 | . | 93.0 | -6.0 | . | . | 96.0
CC(C)c1ccc(NC(=S)NCCc2c[nH]c3ccccc23)cc1 | 44.3 | 101.0 | -1.0 | 67.3* | -1.4 | 105.0
Cc1cc(OC(C)C(=O)NCc2cccnc2)c2c(C)cc(=O)oc2c1 (configuration not stated) | . | 102.0 | 1.0 | . | . | 97.0
COc1ccc(Nc2cc(C)c3ccc(O)cc3n2)cc1 | . | ? | -30.0 | . | . | ?
O=C(c1cc(-c2ccc(Cl)cc2)n(-c2ccc(Cl)c(Cl)c2)n1)N1CCOCC1 | 5.8 | 106.0 | 12.0 | 65.8* | 0.6 | 108.0
Cc1ncsc1C(=O)N1N=C2/C(=C/c3ccccc3)CCCC2C1c1ccccc1 (configuration not stated) | 3.9 | . | . | 71.0* | 1.4 | .
Cc1cccc(N=Nc2c(C)[nH]n(C(N)=S)c2=O)c1C | 3.9 | 108.0 | 4.0 | 71.8* | 0.5 | 109.0
SMILES | ABCG2 inh | MEKK2wt PB1 HTS | MEKK2mut PB1 HTS | WT yeast gro inh | ABCB1 inh | MEKK3 PB1 HTS
COC(=O)c1ccc2c(c1)C(C)(C)C(/C=C/c1ccc(O)cc1)=[N+]2C | 1.3 | 51.0*[inhibitor] | -8.0 | 33.1 | 0.3 | 72.0
CCc1cccc(NC(=S)N2CCC(c3ccccc3)C2)c1 (configuration not stated) | 24.6 | 102.0 | 3.0 | 76.3* | 0.7 | 102.0
C=CCn1cc(CN2CCC(C(=O)Nc3cccc(-c4cccc(Cl)c4)c3)CC2)c(C)n1 | . | 157.0* | 10.0 | . | . | 99.0
CCCN(CCC)c1ccc(/C=C/c2ccc3cc(OCC)ccc3n2)cc1 | . | . | 51.0* | . | . | 86.0
COc1cccc(C(=O)Nc2nc(-c3ccccc3)c(-c3ccccc3)o2)c1 | 20.2 | 102.0 | -1.0 | 73.7* | 3.0 | 111.0
CC(C)CNC(=S)NNC(=O)c1ccco1 | -2.7 | 104.0 | 4.0 | 4.0 | -0.5 | 104.0
Cn1c(Cc2ccccc2)nnc1SCC(=O)c1ccc(Br)s1 | 1.2 | 101.0 | 1.0 | 62.7* | -0.1 | 105.0
CCOC(=O)C1=C(C)C(c2ccc(OC)cc2OC)NC(=O)N1 (configuration not stated) | 89.7* | 108.0 | 15.0 | 0.2 | 1.2 | 111.0
CC(C)/C(=N\NC(=O)Nc1ccccc1)c1ccccc1 | 10.4 | 106.0 | 4.0 | 24.1 | 1.8 | 102.0
O=C(c1cc(Cl)cc(Cl)c1)N1CCOCC1 | -2.3 | 101.0 | 4.0 | 2.0 | 0.3 | 104.0
Cc1ccc(-c2nnc(SCC(=O)N3CCOCC3)nc2-c2ccc(C)cc2)cc1 | 4.3 | 107.0 | 8.0 | 74.4* | 1.7 | 109.0
COc1ccc(NC(=O)C2CC(=O)N(CCc3ccc(Cl)cc3)C2)cc1 (configuration not stated) | . | 103.0 | 5.0 | . | . | 100.0
Cc1c(CN2CCC(C(=O)Nc3cccc(-c4cccc(Cl)c4)c3)CC2)cnn1C | . | 136.0* | 12.0 | . | . | 97.0
CC(C)(C)S(=O)(=O)c1ccc(S(=O)(=O)C(C)(C)C)s1 | -0.4 | 107.0 | 9.0 | 5.5 | -0.1 | 108.0
C=CCn1c(SCC(=O)c2c(N)n(C)c(=O)n(C)c2=O)nnc1-c1ccncc1 | -0.1 | 101.0 | -3.0 | -6.6 | 0.0 | 105.0
c1ccc(CCNc2ncnc3scc(C4COc5ccccc5O4)c23)cc1 (configuration not stated) | 3.4 | 98.0 | -4.0 | 69.1* | 1.4 | 103.0
Cn1nc(C(=O)Nc2cccc(C(F)(F)F)c2)ccc1=O | 1.6 | 98.0 | -5.0 | 15.1 | 0.3 | 98.0
Cc1cccc(-n2cc(-c3ccccc3)c3c(N4CCOCC4)ncnc32)c1 | 7.2 | 73.0 | -11.0 | 7.1 | 2.3 | 68.0
Cc1nc2ccc(NC(=O)COc3ccccc3)cc2s1 | -0.1 | 95.0 | -7.0 | 73.9* | -1.9 | 102.0
CC(=O)N1N=C(c2ccccc2OC(=O)/C=C/c2ccccc2)CC1c1ccccc1 (configuration not stated) | . | 91.0 | -15.0 | . | . | 94.0
C[C@@H]1C=C(C(=O)NCc2nc3ccccc3[nH]2)O[C@H](OCCCCO)C1 | . | 103.0 | 1.0 | . | . | 102.0
CCOc1ccc(-c2[nH]ncc2Oc2ccccc2OCC)c(O)c1 | 2.6 | 106.0 | 0.0 | 64.8* | 0.7 | 103.0
CC/C(=N\NC(=O)c1nnn(-c2nonc2N)c1-c1cccs1)c1ccccc1 | . | 97.0 | 0.0 | . | . | 101.0
